According to ChEMBL document CHEMBL4368914, “Tricyclic Indazoles-A Novel Class of Selective Estrogen Receptor Degrader Antagonists” (J Med Chem, 2019):
pIC50: −log10 of the molar value.

What was measured:
[1] = Fraction unbound in Alderley Park Han Wistar rat plasma by equilibrium dialysis; assay type: ADME, cell-free
Procedure, shortened: (§1)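 Equilibrium dialysis from DMSO stock in 10% plasma, either Alderley Park Han Wistar rat plasma or human plasma.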

Estrogen receptor [2] = target: T1, Estrogen receptor (Homo sapiens, UniProt P03372); assay: Binding affinity to recombinant human GST-tagged ERalpha LBD expressed in baculovirus-infected insect cells by lantha screen assay
T1 sequence (P03372 whole entry): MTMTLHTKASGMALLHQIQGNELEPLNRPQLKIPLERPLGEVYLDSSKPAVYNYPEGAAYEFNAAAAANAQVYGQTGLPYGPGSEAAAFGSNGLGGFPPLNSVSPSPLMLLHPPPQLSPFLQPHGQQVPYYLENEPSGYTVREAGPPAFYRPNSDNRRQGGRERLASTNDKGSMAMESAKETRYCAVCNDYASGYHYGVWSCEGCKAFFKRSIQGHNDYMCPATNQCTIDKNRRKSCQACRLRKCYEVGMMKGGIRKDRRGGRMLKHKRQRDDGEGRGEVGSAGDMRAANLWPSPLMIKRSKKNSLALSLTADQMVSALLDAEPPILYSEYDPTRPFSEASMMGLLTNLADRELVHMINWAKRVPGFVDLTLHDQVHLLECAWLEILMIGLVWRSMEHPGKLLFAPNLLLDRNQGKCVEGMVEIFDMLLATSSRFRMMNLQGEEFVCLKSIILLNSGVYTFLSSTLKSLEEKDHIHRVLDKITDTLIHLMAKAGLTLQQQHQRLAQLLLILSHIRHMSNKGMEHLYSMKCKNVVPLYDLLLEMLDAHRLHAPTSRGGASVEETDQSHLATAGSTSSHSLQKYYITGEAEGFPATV

Estrogen receptor [3] = target: T1, Estrogen receptor; assay: Induction of ERalpha degradation in human MCF7 cells after 18 to 24 hrs by in multiplexed cell assay; assay type: cell-based
Procedure, shortened: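 MCF-7 cells were kept at 37 °C, 5% CO₂ in phenol red-free RPMI1640 with 5% charcoal-stripped FCS and 2 mmol/L glutamine. Compounds came from 10 mmol/L DMSO stocks.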

[4] = Lipophilicity, log D of the compound at pH 7.4 by shake flask method; assay type: physicochemical; conditions: buffer
Procedure, shortened: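 Shake-flask measurement of logD at pH 7.4.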

[5] = Fraction unbound in 10% human plasma by equilibrium dialysis; assay type: ADME, cell-free; conditions: 10% plasma; procedure, shortened: as §1
[6] = Intrinsic clearance in rat hepatocytes assessed per million cells; assay type: ADME, cell-based, Hepatocyte; conditions: read-out: CLH
Procedure, shortened: (§2)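 Rate of metabolism (µl/min/10⁶ cells) measured from DMSO stock in isolated hepatocytes diluted to 1x10⁶ cells/mL.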

[7] = Intrinsic clearance in human hepatocytes assessed per million cells; assay type: ADME, cell-based, Hepatocyte; conditions: read-out: CLH; procedure, shortened: as §2
[8] = Glutathione reactivity in human liver microsomes assessed as GSH trapping ratio of compound to clozapine; assay type: ADME, Microsome
Procedure, shortened: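 Glutathione trapping in human liver microsomes, expressed as a ratio to clozapine.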

CC(C)CN1CCc2cc(O)ccc2[C@H]1c1ccc(/C=C/C(=O)O)cc1 gave a fraction unbound [1] of 0.037.
CC(C)CN1[C@H](c2c(F)cc(/C=C/C(=O)O)cc2F)c2ccc3[nH]ncc3c2C[C@H]1C gave a pIC50 (Estrogen receptor [2]) of 8.90, a pIC50 (Estrogen receptor [3]) of 9.10 and a logD [4] of 3. For the same compound, the fraction unbound [1] was 0.0052, the fraction unbound [5] was 0.0048 and the hepatocyte CLint [6] was 19 µL/min/1e6 cells. The hepatocyte CLint [7] was 22 µL/min/1e6 cells and the Ratio [8] was < 0.04.
Compound CC(C)CN1[C@H](c2ccc(/C=C/C(=O)O)cc2)c2ccc3[nH]ncc3c2C[C@H]1C has a pIC50 (Estrogen receptor [2]) of 8.00, a pIC50 (Estrogen receptor [3]) of 9.20 and a fraction unbound [1] of 0.034. The fraction unbound [5] was 0.022, the hepatocyte CLint [6] was 7 µL/min/1e6 cells and the hepatocyte CLint [7] was 30 µL/min/1e6 cells. The Ratio [8] was < 0.04.
COc1cc(/C=C/C(=O)O)ccc1[C@]1(C)c2ccc3[nH]ncc3c2C[C@@H](C)N1CC(C)(C)F showed a pIC50 (Estrogen receptor [2]) of 8.40, a pIC50 (Estrogen receptor [3]) of 8.60 and a logD [4] of 1.9. It also gave a fraction unbound [5] of 0.077, a hepatocyte CLint [6] of 10 µL/min/1e6 cells and a hepatocyte CLint [7] of 4 µL/min/1e6 cells.
COc1cc(/C=C/C(=O)O)cc(F)c1[C@@H]1c2ccc3[nH]ncc3c2C[C@@H](C)N1CC(C)(F)F gave a pIC50 (Estrogen receptor [2]) of 9.50, a pIC50 (Estrogen receptor [3]) of 9.70 and a logD [4] of 2.8. It also gave a fraction unbound [5] of 0.007, a hepatocyte CLint [6] of 32 µL/min/1e6 cells and a hepatocyte CLint [7] of 6 µL/min/1e6 cells.
Work on CC(C)CN1CCc2c(ccc3[nH]ncc23)[C@H]1c1ccc(/C=C/C(=O)O)cc1 yielded a pIC50 (Estrogen receptor [2]) of 7.60, a pIC50 (Estrogen receptor [3]) of 8.20 and a logD [4] of 1.9. For the same compound, the fraction unbound [1] was 0.036, the fraction unbound [5] was 0.07 and the hepatocyte CLint [6] was 10 µL/min/1e6 cells. For the same compound, the hepatocyte CLint [7] was 51 µL/min/1e6 cells and the Ratio [8] was < 0.04.
C[C@@H]1Cc2c(ccc3[nH]ncc23)[C@@H](c2ccc(/C=C/C(=O)O)cc2)N1CC(C)(C)F gave a pIC50 (Estrogen receptor [2]) of 8.80, a pIC50 (Estrogen receptor [3]) of 9.50 and a logD [4] of 2.9. It also gave a fraction unbound [1] of 0.015, a fraction unbound [5] of 0.0087 and a hepatocyte CLint [6] of 8 µL/min/1e6 cells. It also gave a hepatocyte CLint [7] of 78 µL/min/1e6 cells.
In the case of CC(C)CN1CCc2cccc3[nH]cc(c23)C1c1ccc(/C=C/C(=O)O)cc1 (stereo not drawn), the pIC50 (Estrogen receptor [2]) was 4.40, the pIC50 (Estrogen receptor [3]) was < 5.00 and the logD [4] was 1. The fraction unbound [5] was 0.11 and the hepatocyte CLint [6] was 10 µL/min/1e6 cells.
In the case of CC(C)CN1CCc2c(ccc3[nH]ccc23)C1c1ccc(/C=C/C(=O)O)cc1 (stereo not drawn), the pIC50 (Estrogen receptor [2]) was 6.50, the pIC50 (Estrogen receptor [3]) was 7.20 and the logD [4] was 1.7. The fraction unbound [1] was 0.068, the fraction unbound [5] was 0.033 and the hepatocyte CLint [6] was 20 µL/min/1e6 cells. It also gave a hepatocyte CLint [7] of 8 µL/min/1e6 cells.
C[C@@H]1Cc2c(ccc3[nH]ncc23)[C@@](C)(c2c(F)cc(/C=C/C(=O)O)cc2F)N1CC(C)(F)F gave a pIC50 (Estrogen receptor [2]) of 9.50, a pIC50 (Estrogen receptor [3]) of 9.10 and a logD [4] of 3. For the same compound, the fraction unbound [1] was 0.0076, the fraction unbound [5] was 0.0027 and the hepatocyte CLint [6] was 20 µL/min/1e6 cells. It also gave a hepatocyte CLint [7] of 6 µL/min/1e6 cells.
In the case of COc1cc(/C=C/C(=O)O)ccc1[C@@H]1c2ccc3[nH]ncc3c2C[C@@H](C)N1CC(C)(C)F, the pIC50 (Estrogen receptor [2]) was 8.80, the pIC50 (Estrogen receptor [3]) was 9.20 and the logD [4] was 2.2. For the same compound, the fraction unbound [1] was 0.046, the fraction unbound [5] was 0.0098 and the hepatocyte CLint [6] was 17 µL/min/1e6 cells. For the same compound, the hepatocyte CLint [7] was 6 µL/min/1e6 cells and the Ratio [8] was < 0.04.
C[C@@H]1Cc2c(ccc3[nH]ncc23)[C@@](C)(c2c(F)cc(/C=C/C(=O)O)cc2F)N1CC(C)(C)F gave a pIC50 (Estrogen receptor [2]) of 9.40, a pIC50 (Estrogen receptor [3]) of 9.20 and a logD [4] of 2.9. The fraction unbound [1] was 0.0023, the fraction unbound [5] was 0.0033 and the hepatocyte CLint [6] was 12 µL/min/1e6 cells. For the same compound, the hepatocyte CLint [7] was 10 µL/min/1e6 cells and the Ratio [8] was < 0.04.
Work on COc1c([C@@H]2c3ccc4[nH]ncc4c3C[C@@H](C)N2CC(C)(F)F)ccc(/C=C/C(=O)O)c1F yielded a pIC50 (Estrogen receptor [2]) of 8.90, a pIC50 (Estrogen receptor [3]) of 8.20 and a logD [4] of 2.6. The fraction unbound [5] was 0.0082, the hepatocyte CLint [6] was 17 µL/min/1e6 cells and the hepatocyte CLint [7] was 7 µL/min/1e6 cells.
COc1cc(/C=C/C(=O)O)c(F)cc1[C@@H]1c2ccc3[nH]ncc3c2C[C@@H](C)N1CC(C)(F)F showed a pIC50 (Estrogen receptor [2]) of 9.30, a pIC50 (Estrogen receptor [3]) of 9.50 and a logD [4] of 2.6. For the same compound, the fraction unbound [5] was 0.012, the hepatocyte CLint [6] was 22 µL/min/1e6 cells and the hepatocyte CLint [7] was 5 µL/min/1e6 cells.
With CC(C)CN1[C@H](c2ccc(/C=C/C(=O)O)cc2)c2ccc3[nH]ncc3c2CC1(C)C the pIC50 (Estrogen receptor [2]) was 7.70, the pIC50 (Estrogen receptor [3]) was 8.80 and the logD [4] was 2. For the same compound, the fraction unbound [1] was 0.066, the fraction unbound [5] was 0.036 and the hepatocyte CLint [6] was 6 µL/min/1e6 cells. For the same compound, the hepatocyte CLint [7] was 93 µL/min/1e6 cells and the Ratio [8] was < 0.04.
